Experimental findings from ChEMBL document CHEMBL3091410, “Enmein-type 6,7-seco-ent-kauranoids from Isodon sculponeatus” (J Nat Prod, 2013) are described below.

The subject of experiment [1] is MCF7. Nature of the experiment: Cytotoxicity against human MCF7 cells after 48 hrs by MTS assay. Type of experiment: functional, cell-based. To be noted: MCF7, 48 h. The method in brief:
(§1)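 Lines obtained from ATCC, grown in RPMI-1640 or DMEM with 10% FBS at 37 °C, 5% CO2. Adherent cells seeded at 1 × 10^5 cells/mL and allowed to attach 12 h; suspension cells seeded just before dosing. Range of concentrations tested in triplicate for 48 h. MTS then added for 4 h at 37 °C, cells lysed in 20% SDS-50% DMF, OD read at 490 nm. IC50 by Reed and Muench method.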

Experiment [2] deals with HL-60. Nature of the experiment: Cytotoxicity against human HL60 cells after 48 hrs by MTS assay. It is filed as functional, cell-based. The conditions noted are these: HL-60, 48 h. The method in brief:
as §1
In general terms: Formazan colour is commonly taken as a measure of viable cells.

Experiment [3] concerns A549. Nature of the experiment: Cytotoxicity against human A549 cells after 48 hrs by MTS assay. It is filed as functional, cell-based. The conditions noted are these: A549, 48 h. The essentials:
as §1

The test system of experiment [4] is SW480. Nature of the experiment: Cytotoxicity against human SW480 cells after 48 hrs by MTS assay. Type of experiment: functional, cell-based. To be noted: SW480, 48 h. The essentials: as §1
The test system of experiment [5] is SMMC-7721. Nature of the experiment: Cytotoxicity against human SMMC7721 cells after 48 hrs by MTS assay. It is filed as functional, cell-based. To be noted: SMMC-7721, 48 h. The essentials: as §1
For experiment [6], the system named is RAW264.7. Nature of the experiment: Inhibition of LPS-stimulated NO production in mouse RAW264.7 cells after 18 hrs by Griess assay. Type of experiment: functional, cell-based. The conditions noted are these: RAW264.7, 18 h. The essentials: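 RAW264.7 macrophages, 2 × 10^5 cells/well in RPMI 1640 with 10% FBS, preincubated 24 h. Serial dilutions up to 25 μM (DMSO stock diluted in medium) given with 1 μg/mL LPS for 18 h. Supernatant mixed 1:1 with Griess reagent, in triplicate, 5 min; absorbance at 570 nm. Parallel MTS viability check under the same 18 h conditions.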

Experiment [7] concerns SW480. Nature of the experiment: Potency index, ratio of cisplatin IC50 to compound IC50 for human SW480 cells. It is filed as functional.

Usually IC50 stands for the concentration that inhibits the measured activity by half. Read a high IC50 as a need for much substance. In the case of `C=C1[C@@H]2CC[C@@H]3[C@](C2)(C(=O)O[C@H]2CCC(C)(C)[C@H]4[C@H](O)OC[C@@]243)[C@@H]1O`, the IC50 in experiment [1], in experiment [2], in experiment [3], in experiment [4] and in experiment [5] was over 40 µM throughout.
Consider `C=C1C(=O)[C@]23C[C@H]1CC[C@H]2[C@@]12CO[C@@H](O)[C@@H]1C(C)(C)CC[C@@H]2OC3=O`, for which the half-inhibitory concentration (IC50) was 2.6 µM in experiment [1]; 2.8 µM in experiment [2]; 3.2 µM in experiment [3]; 1 µM in experiment [4]; 2.2 µM in experiment [6]; 3.5 µM in experiment [5]. Besides, the “Ratio IC50” value in experiment [7] is 15.
For `C=C1[C@H]2C[C@@]3(C(=O)O[C@H]4CCC(C)(C)[C@H]5[C@H](O)OC[C@@]45[C@@H]3[C@@H]3O[C@@H]32)[C@@H]1O`, the IC50 in experiment [1], in experiment [2], in experiment [3], in experiment [4] and in experiment [5] was over 40 µM each time.
As for `C=C1[C@@H]2C=C[C@@H]3[C@](C2)(C(=O)O[C@H]2CCC(C)(C)[C@H]4[C@H](O)OC[C@@]243)[C@@H]1O`, the IC50 in experiment [1], in experiment [2], in experiment [3], in experiment [4] and in experiment [5] was over 40 µM each time.
For the compound `C=C1[C@@H](O)[C@]23C[C@@]1(O)C[C@@H](O)[C@H]2[C@]12CO[C@@H]4OC[C@](C)(CC[C@@H]1OC3=O)[C@@H]42`, the 50% inhibitory concentration (IC50) in experiment [1], in experiment [2], in experiment [3], in experiment [4] and in experiment [5] was over 40 µM each time.
Turning to `CC1(C)[C@H](O)C[C@@H]2OC(=O)[C@@]34C[C@@H](C[C@@H](O)[C@H]3[C@]23CO[C@@H](O)[C@H]13)[C@](C)(O)C4=O`, the 50% inhibitory concentration (IC50) in experiment [1], in experiment [2], in experiment [3], in experiment [4] and in experiment [5] was over 40 µM throughout.
With `C=C1C(=O)[C@]23C[C@H]1CC[C@H]2[C@@]12CO[C@@H](O)[C@@H]1C(C)(C)[C@@H](O)C[C@@H]2OC3=O` [ENEMIN], the IC50 in experiment [1], in experiment [2], in experiment [3], in experiment [4] and in experiment [5] was over 40 µM in each case.
Regarding `C=C1C(=O)[C@]23C[C@H]1C[C@H](O)[C@H]2[C@@]12CO[C@@H](O)[C@@H]1C(C)(C)CC[C@@H]2OC3=O` [EPINODOSIN], the half-inhibitory concentration (IC50) in experiment [1], in experiment [2], in experiment [3], in experiment [4] and in experiment [5] was over 40 µM in each case.
Consider `C=C1C(=O)[C@]23C[C@H]1C[C@@H](O)[C@H]2[C@@]12CO[C@@H](O)[C@@H]1C(C)(C)CC[C@@H]2OC3=O` [NODOSIN], for which the half-maximal inhibitory concentration (IC50) is 23.5 µM in experiment [1]; 15 µM in experiment [2]; over 40 µM in experiment [3]; 12.1 µM in experiment [4]; 18.4 µM in experiment [6]; 27 µM in experiment [5].
As to `CC(=O)O[C@H]1C(=O)[C@@]2(C)[C@H]([C@H](OC(=O)c3ccccc3)[C@]3(O)C[C@H](OC(=O)[C@H](O)[C@@H](NC(=O)c4ccccc4)c4ccccc4)C(C)=C1C3(C)C)[C@]1(OC(C)=O)CO[C@@H]1C[C@@H]2O` [PACLITAXEL], the IC50 in experiment [1], in experiment [2], in experiment [3], in experiment [4] and in experiment [5] was under 0.008 µM throughout.
In the case of `C=C1C(=O)[C@]23C[C@H]1C[C@@H](O)[C@H]2[C@]12CO[C@@H]4OC[C@](C)(CC[C@@H]1OC3=O)[C@@H]42` [SCULPONEATIN A], the IC50 in experiment [1] stood at 15 µM; in experiment [2], 12.7 µM; in experiment [3], 17.1 µM; in experiment [4], 3.5 µM; in experiment [6], 9.1 µM; in experiment [5], 15.2 µM.
In the case of `C=C1[C@@H]2C[C@@H](O)[C@@H]3[C@](C2)(C(=O)O[C@H]2CC[C@@]4(C)CO[C@H]5OC[C@]23[C@H]54)[C@@H]1O` [SCULPONEATIN B], the IC50 in experiment [1], in experiment [2], in experiment [3], in experiment [4] and in experiment [5] was over 40 µM throughout.
